Assay results taken from ChEMBL document CHEMBL1146375, “Synthetic studies on novel benzimidazolopeptides with antimicrobial, cytotoxic and anthelmintic potential” (2007).
Converted amounts (≈) assume the structure as drawn.

Test system: Bacillus subtilis
Test: Antibacterial activity against Bacillus subtilis NCIM 2063 after 18 hrs by disc diffusion method
Format: functional
Conditions: not given
In short: (§1)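 Modified Kirby-Bauer disc diffusion. Plates inoculated with spore suspension (about 6 × 10⁴ spores mL^-1). Sterile 6 mm paper discs carried test samples at 10 mg mL^-1; ciprofloxacin disc as reference, DMF disc as negative control. Plates held 18 h at 37 °C. Inhibition zone diameters (mm) averaged over triplicate sets.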

Row | Structure (SMILES) | inhibition zone (IZ) [mm]
1 | COC(=O)CNC(=O)[C@H](Cc1ccc(O)cc1)NC(=O)[C@H](C)NC(=O)c1cc(I)c(-c2nc3cc(C)c(C)cc3[nH]2)c(I)c1 | 15
2 | COC(=O)CNC(=O)[C@H](CC(C)C)NC(=O)c1ccc(-c2nc3cc(C)c(C)cc3[nH]2)cc1 | 10

Test system: Staphylococcus aureus
Test: Antibacterial activity against Staphylococcus aureus NCIM 2079 after 18 hrs by disc diffusion method
Format: functional
Conditions: not given
In short: as §1

Row | Structure (SMILES) | inhibition zone (IZ) [mm]
3 | COC(=O)CNC(=O)[C@H](Cc1ccc(O)cc1)NC(=O)[C@H](C)NC(=O)c1cc(I)c(-c2nc3cc(C)c(C)cc3[nH]2)c(I)c1 | 12
4 | COC(=O)CNC(=O)[C@H](CC(C)C)NC(=O)c1ccc(-c2nc3cc(C)c(C)cc3[nH]2)cc1 | 9

Test system: Pseudomonas aeruginosa
Test: Antibacterial activity against Pseudomonas aeruginosa NCIM 2034 after 18 hrs by disc diffusion method
Format: functional
Conditions: not given
In short: as §1

Row | Structure (SMILES) | inhibition zone (IZ) [mm]
5 | COC(=O)CNC(=O)[C@H](Cc1ccc(O)cc1)NC(=O)[C@H](C)NC(=O)c1cc(I)c(-c2nc3cc(C)c(C)cc3[nH]2)c(I)c1 | 20
6 | COC(=O)CNC(=O)[C@H](CC(C)C)NC(=O)c1ccc(-c2nc3cc(C)c(C)cc3[nH]2)cc1 | 20

Test system: Escherichia coli
Test: Antibacterial activity against Escherichia coli NCIM 2065 after 18 hrs by disc diffusion method
Format: functional
Conditions: not given
In short: as §1

Row | Structure (SMILES) | inhibition zone (IZ) [mm]
7 | COC(=O)CNC(=O)[C@H](Cc1ccc(O)cc1)NC(=O)[C@H](C)NC(=O)c1cc(I)c(-c2nc3cc(C)c(C)cc3[nH]2)c(I)c1 | 17
8 | COC(=O)CNC(=O)[C@H](CC(C)C)NC(=O)c1ccc(-c2nc3cc(C)c(C)cc3[nH]2)cc1 | 14

Test system: Candida albicans
Test: Antifungal activity against Candida albicans MUCC 29 after 48 hrs by disc diffusion method
Format: functional
Conditions: not given
In short: (§2)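 Agar well diffusion on plates inoculated with spore suspension in normal saline from cultures on Sabouraud's broth. Wells punched and loaded with test samples or griseofulvin at 10 mg mL^-1, with DMSO as negative control. Incubated 48 h at 37 °C.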

Row | Structure (SMILES) | inhibition zone (IZ) [mm]
9 | COC(=O)CNC(=O)[C@H](Cc1ccc(O)cc1)NC(=O)[C@H](C)NC(=O)c1cc(I)c(-c2nc3cc(C)c(C)cc3[nH]2)c(I)c1 | 15
10 | COC(=O)CNC(=O)[C@H](CC(C)C)NC(=O)c1ccc(-c2nc3cc(C)c(C)cc3[nH]2)cc1 | 18

Test system: Microsporum audouinii
Test: Antifungal activity against Microsporum audouinii MUCC 545 after 48 hrs by disc diffusion method
Format: functional
Conditions: not given
In short: as §2

Row | Structure (SMILES) | inhibition zone (IZ) [mm]
11 | COC(=O)CNC(=O)[C@H](Cc1ccc(O)cc1)NC(=O)[C@H](C)NC(=O)c1cc(I)c(-c2nc3cc(C)c(C)cc3[nH]2)c(I)c1 | 9
12 | COC(=O)CNC(=O)[C@H](CC(C)C)NC(=O)c1ccc(-c2nc3cc(C)c(C)cc3[nH]2)cc1 | 10

Test system: Trichophyton benhamiae
Test: Antifungal activity against Trichophyton mentagrophytes MUCC 665 after 48 hrs by disc diffusion method
Format: functional, Arthroderma benhamiae
Conditions: not given
In short: as §2

Row | Structure (SMILES) | inhibition zone (IZ) [mm]
13 | COC(=O)CNC(=O)[C@H](Cc1ccc(O)cc1)NC(=O)[C@H](C)NC(=O)c1cc(I)c(-c2nc3cc(C)c(C)cc3[nH]2)c(I)c1 | 13
14 | COC(=O)CNC(=O)[C@H](CC(C)C)NC(=O)c1ccc(-c2nc3cc(C)c(C)cc3[nH]2)cc1 | 12

Test system: Aspergillus niger
Test: Antifungal activity against Aspergillus niger MUCC 177 after 48 hrs by disc diffusion method
Format: functional
Conditions: not given
In short: as §2

Row | Structure (SMILES) | inhibition zone (IZ) [mm]
15 | COC(=O)CNC(=O)[C@H](Cc1ccc(O)cc1)NC(=O)[C@H](C)NC(=O)c1cc(I)c(-c2nc3cc(C)c(C)cc3[nH]2)c(I)c1 | 15
16 | COC(=O)CNC(=O)[C@H](CC(C)C)NC(=O)c1ccc(-c2nc3cc(C)c(C)cc3[nH]2)cc1 | 16

Test system: Bacillus subtilis
Test: Antibacterial activity against Bacillus subtilis NCIM 2063 after 18 hrs by tube dilution method
Format: functional
Conditions: NCIM 2063, 18 h
In short: (§3)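 Tube dilution MIC. Stock diluted in sterile broth to seven concentrations from 200 to 3.1 […]. Each tube inoculated with one loopful of test bacterium and incubated 18 h at 37 °C. MIC read from presence or absence of growth.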

Row | Structure (SMILES) | MIC [µg/mL]
17 | COC(=O)CNC(=O)[C@H](Cc1ccc(O)cc1)NC(=O)[C@H](C)NC(=O)c1cc(I)c(-c2nc3cc(C)c(C)cc3[nH]2)c(I)c1 | 6 (≈ 7.29 µM)
18 | COC(=O)CNC(=O)[C@H](CC(C)C)NC(=O)c1ccc(-c2nc3cc(C)c(C)cc3[nH]2)cc1 | 6 (≈ 13.3 µM)

Test system: Staphylococcus aureus
Test: Antibacterial activity against Staphylococcus aureus NCIM 2079 after 18 hrs by tube dilution method
Format: functional
Conditions: NCIM 2079, 18 h
In short: as §3

Row | Structure (SMILES) | MIC [µg/mL]
19 | COC(=O)CNC(=O)[C@H](Cc1ccc(O)cc1)NC(=O)[C@H](C)NC(=O)c1cc(I)c(-c2nc3cc(C)c(C)cc3[nH]2)c(I)c1 | 12.5 (≈ 15.2 µM)
20 | COC(=O)CNC(=O)[C@H](CC(C)C)NC(=O)c1ccc(-c2nc3cc(C)c(C)cc3[nH]2)cc1 | 12.5 (≈ 27.7 µM)

Test system: Pseudomonas aeruginosa
Test: Antibacterial activity against Pseudomonas aeruginosa NCIM 2034 after 18 hrs by tube dilution method
Format: functional
Conditions: NCIM 2034, 18 h
In short: as §3

Row | Structure (SMILES) | MIC [µg/mL]
21 | COC(=O)CNC(=O)[C@H](Cc1ccc(O)cc1)NC(=O)[C@H](C)NC(=O)c1cc(I)c(-c2nc3cc(C)c(C)cc3[nH]2)c(I)c1 | 6 (≈ 7.29 µM)
22 | COC(=O)CNC(=O)[C@H](CC(C)C)NC(=O)c1ccc(-c2nc3cc(C)c(C)cc3[nH]2)cc1 | 6 (≈ 13.3 µM)

Test system: Escherichia coli
Test: Antibacterial activity against Escherichia coli NCIM 2065 after 18 hrs by tube dilution method
Format: functional
Conditions: NCIM 2065, 18 h

Row | Structure (SMILES) | MIC [µg/mL]
23 | COC(=O)CNC(=O)[C@H](Cc1ccc(O)cc1)NC(=O)[C@H](C)NC(=O)c1cc(I)c(-c2nc3cc(C)c(C)cc3[nH]2)c(I)c1 | 12.5 (≈ 15.2 µM)
24 | COC(=O)CNC(=O)[C@H](CC(C)C)NC(=O)c1ccc(-c2nc3cc(C)c(C)cc3[nH]2)cc1 | 12.5 (≈ 27.7 µM)

Test system: Candida albicans
Test: Antifungal activity against Candida albicans MUCC 29 after 48 hrs by tube dilution method
Format: functional
Conditions: not given
In short: (§4)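 Tube dilution MIC as for bacteria (seven concentrations, 200–3.1 […]), with DMSO in place of DMF. Tubes inoculated with fungal culture and incubated 48 h at 37 °C. MIC read from presence or absence of growth.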

Row | Structure (SMILES) | MIC [µg/mL]
25 | COC(=O)CNC(=O)[C@H](Cc1ccc(O)cc1)NC(=O)[C@H](C)NC(=O)c1cc(I)c(-c2nc3cc(C)c(C)cc3[nH]2)c(I)c1 | 6 (≈ 7.29 µM)
26 | COC(=O)CNC(=O)[C@H](CC(C)C)NC(=O)c1ccc(-c2nc3cc(C)c(C)cc3[nH]2)cc1 | 6 (≈ 13.3 µM)

Test system: Microsporum audouinii
Test: Antifungal activity against Microsporum audouinii MUCC 545 after 48 hrs by tube dilution method
Format: functional
Conditions: not given
In short: as §4

Row | Structure (SMILES) | MIC [µg/mL]
27 | COC(=O)CNC(=O)[C@H](Cc1ccc(O)cc1)NC(=O)[C@H](C)NC(=O)c1cc(I)c(-c2nc3cc(C)c(C)cc3[nH]2)c(I)c1 | 12.5 (≈ 15.2 µM)
28 | COC(=O)CNC(=O)[C@H](CC(C)C)NC(=O)c1ccc(-c2nc3cc(C)c(C)cc3[nH]2)cc1 | 25 (≈ 55.5 µM)

Test system: Trichophyton benhamiae
Test: Antifungal activity against Trichophyton mentagrophytes MUCC 665 after 48 hrs by tube dilution method
Format: functional, Arthroderma benhamiae
Conditions: not given
In short: as §4

Row | Structure (SMILES) | MIC [µg/mL]
29 | COC(=O)CNC(=O)[C@H](Cc1ccc(O)cc1)NC(=O)[C@H](C)NC(=O)c1cc(I)c(-c2nc3cc(C)c(C)cc3[nH]2)c(I)c1 | 12.5 (≈ 15.2 µM)
30 | COC(=O)CNC(=O)[C@H](CC(C)C)NC(=O)c1ccc(-c2nc3cc(C)c(C)cc3[nH]2)cc1 | 6 (≈ 13.3 µM)

Test system: Eudrilus
Test: Anthelmintic activity against Eudrilus sp. assessed as mean paralyzing time
Format: functional
Conditions: not given
In short: (§5)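 Earthworms exposed to test suspensions at 2 mg mL^-1 (0.2% w/v), made by triturating compound with Tween 80 (0.5%) and distilled water, then mechanically stirred 30 min. Mebendazole suspension prepared alike as reference. Paralysis and death times recorded; death confirmed by no movement in 50 °C water. Means from triplicate sets.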

Row | Structure (SMILES) | Time [min]
31 | COC(=O)CNC(=O)[C@H](Cc1ccc(O)cc1)NC(=O)[C@H](C)NC(=O)c1cc(I)c(-c2nc3cc(C)c(C)cc3[nH]2)c(I)c1 | 27.42
32 | COC(=O)CNC(=O)[C@H](CC(C)C)NC(=O)c1ccc(-c2nc3cc(C)c(C)cc3[nH]2)cc1 | 29.73

Test system: Eudrilus
Test: Anthelmintic activity against Eudrilus sp. assessed as mean death time
Format: functional
Conditions: not given
In short: (§6)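 Earthworms exposed to test suspensions at 2 mg mL−1, prepared by triturating compound with Tween 80 (0.5%) and distilled water, stirring 30 min, then diluting to 0.2% w/v. Mebendazole suspension was made the same way. Death was confirmed by moving worms into 50 °C warm water and looking for movement. Mean death time (min) taken from triplicate sets.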

Row | Structure (SMILES) | Time [min]
33 | COC(=O)CNC(=O)[C@H](Cc1ccc(O)cc1)NC(=O)[C@H](C)NC(=O)c1cc(I)c(-c2nc3cc(C)c(C)cc3[nH]2)c(I)c1 | 45.3
34 | COC(=O)CNC(=O)[C@H](CC(C)C)NC(=O)c1ccc(-c2nc3cc(C)c(C)cc3[nH]2)cc1 | 42.54

Test system: not listed separately
Test: Anthelmintic activity against Megascoplex konkanensis ICARBC 211 assessed as mean paralyzing time
Format: functional
Conditions: not given
In short: as §5

Row | Structure (SMILES) | TIME [h]
35 | COC(=O)CNC(=O)[C@H](Cc1ccc(O)cc1)NC(=O)[C@H](C)NC(=O)c1cc(I)c(-c2nc3cc(C)c(C)cc3[nH]2)c(I)c1 | 0.472
36 | COC(=O)CNC(=O)[C@H](CC(C)C)NC(=O)c1ccc(-c2nc3cc(C)c(C)cc3[nH]2)cc1 | 0.472

Test system: not listed separately
Test: Anthelmintic activity against Megascoplex konkanensis ICARBC 211 assessed as mean death time
Format: functional
Conditions: not given
In short: as §5

Row | Structure (SMILES) | TIME [h]
37 | COC(=O)CNC(=O)[C@H](Cc1ccc(O)cc1)NC(=O)[C@H](C)NC(=O)c1cc(I)c(-c2nc3cc(C)c(C)cc3[nH]2)c(I)c1 | 0.652
38 | COC(=O)CNC(=O)[C@H](CC(C)C)NC(=O)c1ccc(-c2nc3cc(C)c(C)cc3[nH]2)cc1 | 0.69

Test system: Pontoscolex corethrurus
Test: Anthelmintic activity against Pontoscolex corethrurus ICARBC 408 assessed as mean paralyzing time
Format: functional
Conditions: not given
In short: as §5

Row | Structure (SMILES) | Time [min]
39 | COC(=O)CNC(=O)[C@H](Cc1ccc(O)cc1)NC(=O)[C@H](C)NC(=O)c1cc(I)c(-c2nc3cc(C)c(C)cc3[nH]2)c(I)c1 | 34.13
40 | COC(=O)CNC(=O)[C@H](CC(C)C)NC(=O)c1ccc(-c2nc3cc(C)c(C)cc3[nH]2)cc1 | 37.17

Test system: Pontoscolex corethrurus
Test: Anthelmintic activity against Pontoscolex corethrurus ICARBC 408 assessed as mean death time
Format: functional
Conditions: not given
In short: as §6

Row | Structure (SMILES) | Time [min]
41 | COC(=O)CNC(=O)[C@H](Cc1ccc(O)cc1)NC(=O)[C@H](C)NC(=O)c1cc(I)c(-c2nc3cc(C)c(C)cc3[nH]2)c(I)c1 | 48.24
42 | COC(=O)CNC(=O)[C@H](CC(C)C)NC(=O)c1ccc(-c2nc3cc(C)c(C)cc3[nH]2)cc1 | 49.4
